Only some compounds are listed: those with a hit (about 2.9% of all), similar ones and a draw of the others.
Vif inh = HIV Vif inhibition | HEK293T cells, Vif self-association by quenched fluorescence, imaging, 24 h | inhibition, % at 7.49 µM | hit rate 0.35% among 340,000 | AID 602346; in the data active = inhibition above about 50%, passing the limit was not always enough
PglD inh = PglD (C. jejuni) enzyme inhibition. purified PglD enzyme, DTNB colorimetric CoA detection. inhibition, % at 12.5 µM. hit rate 0.098% among 360,000; in the data active = inhibition above about 16%, passing the limit was not always enough
FGF22 binding = binders of recombinant human FGF22 by thermal shift; Q9HCT0; hit rate 1.5% among 340,000; activity (Tm shift, normalised), % at 9.99 µM; SYPRO orange fluorescence; percent of sucrose octasulfate shift, DMSO zero;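 active = mean Tm shift, scaled 0 neutral to 100 positive control, at about 1.3% or above, every replicate too, limit read from the data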
Target sequence (Q9HCT0 whole entry, looked up): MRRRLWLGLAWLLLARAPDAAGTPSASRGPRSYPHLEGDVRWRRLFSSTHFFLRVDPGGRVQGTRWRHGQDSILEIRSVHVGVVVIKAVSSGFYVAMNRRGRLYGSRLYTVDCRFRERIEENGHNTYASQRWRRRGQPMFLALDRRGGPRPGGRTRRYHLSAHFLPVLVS
rRNA inh HTS = inhibitors of bacterial rRNA selective over humanized ribosomes; E. coli WT GFP vs humanized-ribosome RFP mutants, fluorescence, 24 h; stronger effect = lower value; DMSO median 0, no signal -100; GFP signal change (wild-type ribosome), % (concentration not given with the values); hit rate 1.6% among 350,000;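 active = significant combined selectivity score with lowered wild-type GFP, culture density cut under 30%, mutant RFP and density less affected; inactive = any of these conditions unmet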
Cneo AK release = Cryptococcus neoformans lysis via adenylate kinase release | C. neoformans lysis, adenylate kinase release luminescence, 4 h; normalised: neutral wells 0, clomiphene wells 100 | lysis activity, % at 15 µM | hit rate 0.2% among 360,000;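 active = mean lysis activity across replicates of at least 80%, whatever share of replicates individually reach that level; inactive = mean lysis activity below 80%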
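Material – log-phase Cryptococcus neoformans yeast cells · Input – 5 × 10^6 yeast cells/mL · Medium – fresh YPD growth medium · Doses – single compound concentration per well · Timing – static 4 h at 37 °C with compound, 1 h detection · Detection – adenylate kinase release luminescence · Read-out – signal increase indicating cell lysis · Control set – Clomiphene as positive lysis control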
PGC1a acetyl inh = PGC1a acetylation modulation, inhibitor mode; U2OS PGC1a acetylation, AlphaScreen anti-acetyl-lysine; with virally co-expressed GCN5 acetyltransferase; inhibition, % at 15.6 µM; hit rate 0.17% among 350,000; AID 651687;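 active = every replicate shows inhibition of at least 40%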
A number is an active result; n = inactive; x = not tested or not shown.

SMILES	Vif inh	PglD inh	FGF22 binding	rRNA inh HTS	Cneo AK release	PGC1a acetyl inh
CN(C(=O)COc1ncnc2sccc12)c1ccccc1	n	n	43	x	n	n
COc1cc2c(c(OC)c1OC)-c1c(cc3c(c1OC)OCO3)[C@@H](OC(C)=O)[C@H](C)[C@H](C)C2	n	n	n	-42	n	n
CC1C(=O)OC(c2ccc(Br)cc2)C(C)(C)C1=O (configuration not stated)	n	n	n	-43	n	n
CC1CCCCC1NC(=O)CO/N=C/c1ccccc1OC(F)F (configuration not stated)	91	x	n	n	n	n
O=C(NC(=S)NNC(=O)c1ccccc1F)c1cccnc1	n	n	n	-19	n	n
O=C(Nc1ccc2c(c1)[C@H]1C[C@@H](CC(=O)N3CCc4ccccc4C3)O[C@H](CO)[C@H]1O2)C1CCC1	x	n	n	n	n	n
CCOC(=O)c1sc(NC(=O)C2CCCCC2)nc1C	n	x	n	-30	x	x
COc1ccc(Nc2nc(N)nc(CSc3nccn3C)n2)cc1	n	x	44	n	x	x
C[C@@H]1CN([C@@H](C)CO)C(=O)c2cccc(NS(C)(=O)=O)c2O[C@@H]1CN(C)Cc1ccc2c(c1)OCO2	x	n	n	n	n	n
COC(=O)C[C@@H]1CC[C@@H]2[C@H](COc3ccc(NC(=O)NCc4ccccc4)cc3C(=O)N2C)O1	x	x	x	n	x	n
CO[C@@H]1CN(C)C(=O)c2cc(NC(=O)C3CC3)ccc2OC[C@H](C)N(CC2CCOCC2)C[C@H]1C	x	n	n	n	n	n
C[C@@H]1CN([C@@H](C)CO)C(=O)c2cc(C#Cc3ccccn3)cnc2O[C@@H]1CN(C)CC1CCCC1	x	x	x	n	x	n
O=C(CCCN1C(=O)/C(=C/c2ccccc2Cl)SC1=S)N1CCCC1	n	n	n	-39.8	n	n
N#C[C@H]1[C@@H](c2ccccc2)[C@H](CO)N1C(=O)c1cc(Cl)cc(Cl)c1	x	n	n	n	n	n
CNC[C@@H]1Oc2ccccc2C(=O)N(C)C[C@H]1C	x	x	x	n	x	x
Cc1cccc[n+]1CC(=O)/C=C1\N(C)c2ccccc2C1(C)C	n	n	n	n	n	n
CC1=CC(C)(C)NC(=S)N1c1ccc([N+](=O)[O-])cc1	n	n	43	n	n	n
Clc1ccc(-c2cnn3c(-c4ccncc4)ccnc23)cc1	n	x	44	x	x	n
COc1ccc(-c2cc(C(=O)Nc3ccccc3N3CCOCC3)c3ccccc3n2)cc1OC	n	n	2.3	n	n	x
COc1ccc(S(=O)(=O)N(C)C[C@@H]2Oc3ccc(NS(=O)(=O)c4ccc(F)cc4)cc3CC(=O)N([C@@H](C)CO)C[C@H]2C)cc1	x	x	n	n	x	n
O=C(C[C@@H]1C=C[C@H](NC(=O)c2ccccc2)[C@@H](CO)O1)NCCc1ccncc1	x	n	n	n	n	n
CCOc1ccc(C(=O)NCC(=O)OCC(=O)N2CCCC2)cc1	n	x	44	n	x	x
O=C(Nc1cccc(NC(=O)c2cccs2)c1)c1ccc(F)cc1	n	n	n	-28	n	n
CC(C)n1c(O)c(N=Nc2ccc(Cl)c(C(=O)O)c2)c2ccccc21	n	n	n	-18	n	n
O=C(N/N=C/c1cccs1)c1cc(-c2cccc3ccccc23)n[nH]1	n	x	44	n	x	x
SMILES	Vif inh	PglD inh	FGF22 binding	rRNA inh HTS	Cneo AK release	PGC1a acetyl inh
CC(C)(C)c1ccc(CC(=O)N2CCC2(C)C(=O)NS(=O)(=O)c2cccc(Cl)c2)cc1 (configuration not stated)	n	n	n	-33	n	n
CCOC(=O)CC(=O)CSc1nc2c(sc(=S)n2-c2ccc(OCC)cc2)c(=O)[nH]1	n	n	x	-28	n	n
COc1ccc(CCCc2n[nH]c(=S)n2C)cc1C	n	n	n	n	n	n
CC(=O)N1CCSc2ccc(S(=O)(=O)Nc3cccc(C)c3)cc21	n	n	n	-23.2	n	n
COc1ccc(N2CCN(C(=O)c3ccc(C)cc3)CC2)c([N+](=O)[O-])c1	n	x	x	x	x	x
O=C1c2ccccc2C(c2nnnn2Cc2ccccc2)N1Cc1cccs1 (configuration not stated)	x	x	n	-26	x	x
CO[C@H]1CN(C)C(=O)c2cc(NS(C)(=O)=O)ccc2OC[C@H](C)N(Cc2nccs2)C[C@@H]1C	x	n	n	n	n	n
COc1ccc(OC)c(N(CC(=O)NN=C2CCN(C)CC2)S(=O)(=O)c2ccccc2)c1	n	n	n	n	n	x
C[C@@H]1CN([C@H](C)CO)C(=O)Cc2cc(NS(=O)(=O)c3cn(C)cn3)ccc2O[C@H]1CN(C)C	x	n	n	n	n	n
C[C@@H]1CN([C@@H](C)CO)C(=O)c2c(c3ccccc3n2C)-c2ccccc2CO[C@H]1CN(C)C(=O)Nc1ccc(-c2ccccc2)cc1	x	x	n	n	x	n
O=C(NCc1ccco1)c1ccc(S(=O)(=O)N2CCCCCC2)cc1	n	n	n	n	n	x
Cc1cc(Nc2ccccc2)cc(=O)n1C	n	n	n	n	n	59
O=C(Nc1ccc(Cl)cc1)N[C@@H]1CC[C@H](CCn2cc(-c3ccccc3F)nn2)O[C@@H]1CO	x	n	n	n	n	n
COc1cc(NC(=O)COC(=O)C=C(C)C)c(C)cc1[N+](=O)[O-]	n	n	44	x	n	n
COc1ccc(C(NC(=O)CC(C)C)c2c(O)ccc3ccccc23)cc1 (configuration not stated)	n	n	n	n	n	x
CSc1nsc(SCC(=O)Nc2ccccc2C(=O)O)n1	n	n	1.5	n	n	x
CC(=O)Nc1ccc(S(=O)(=O)NCC(=O)OCC(=O)NC(=O)C2CCCCC2)cc1	n	n	x	x	n	n
COCc1cc(C)nc(OCC(=O)N/N=C/c2cccc(OC)c2)c1C#N	n	n	x	x	n	n
CC(C)NC(=O)N(C)C[C@@H]1Oc2c(NS(=O)(=O)c3cn(C)cn3)cccc2C(=O)N([C@H](C)CO)C[C@@H]1C	x	n	n	n	n	n
CCSc1nc2ccccc2n1CCC(=O)O	x	n	x	x	n	n
Cc1ccc(S(=O)(=O)NC(Cc2ccccc2)C(=O)O)cc1 (configuration not stated)	n	x	n	n	x	x
Nc1ccccc1SCC(=O)Nc1nc(-c2ccccc2)cs1	n	n	1.5	n	n	n
COc1ccc(/C=N/NC(=O)c2nnn(-c3nonc3N)c2C)cc1OC	n	n	n	n	n	n
O=C(C[C@@H]1C=C[C@@H](NC(=O)Nc2cc(F)ccc2F)[C@@H](CO)O1)NCCCN1CCOCC1	x	n	n	n	n	n
COc1ccc(C(=O)COC(=O)C2CCCN2C(=O)C23CC4CC(CC(C4)C2)C3)cc1 (configuration not stated)	n	x	43	n	x	x
CC1(C)CC(=O)C2=C(C1)NC1=C(C(=O)c3ccccc31)C2c1ccccc1 (configuration not stated)	n	x	n	n	x	x
